# Experimental data published in ChEMBL document CHEMBL1154740, “Efficient microwave combinatorial synthesis of novel indolic arylpiperazine derivatives as serotoninergic ligands” (Eur J Med Chem, 2010).
# Legend:
# [1] = target: 5-hydroxytryptamine receptor 2A (Rattus norvegicus, UniProt P14842); test: Displacement of [3H]ketanserin from 5HT2A in Sprague-Dawley rat brain cortex by liquid scintillation counting
# Summary of the method: (§1)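 Frontal cortex of male Sprague–Dawley rats (180–220 g), in 50 mM Tris-HCl, 0.5 mM EDTA, 10 mM MgCl2, pH 7.4, plus 0.1% ascorbate and pargyline. Triplicate 2.0 mL assays: 5-HT2A with 5 mg tissue and 0.4 nM [3H]ketanserin; 5-HT2C with 10 mg tissue and 1 nM [3H]mesulergine. 15 min at 37 °C, PEI-soaked filters. IC50 from six concentrations converted to Ki (Cheng–Prusoff).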
# [2] = target: T1, 5-hydroxytryptamine receptor 2C (Rattus norvegicus, UniProt P08909); test: Displacement of [3H]mesulergine from 5HT2C in Sprague-Dawley rat brain cortex by liquid scintillation counting; summary of the method: as §1
# T1 sequence (P08909 whole entry): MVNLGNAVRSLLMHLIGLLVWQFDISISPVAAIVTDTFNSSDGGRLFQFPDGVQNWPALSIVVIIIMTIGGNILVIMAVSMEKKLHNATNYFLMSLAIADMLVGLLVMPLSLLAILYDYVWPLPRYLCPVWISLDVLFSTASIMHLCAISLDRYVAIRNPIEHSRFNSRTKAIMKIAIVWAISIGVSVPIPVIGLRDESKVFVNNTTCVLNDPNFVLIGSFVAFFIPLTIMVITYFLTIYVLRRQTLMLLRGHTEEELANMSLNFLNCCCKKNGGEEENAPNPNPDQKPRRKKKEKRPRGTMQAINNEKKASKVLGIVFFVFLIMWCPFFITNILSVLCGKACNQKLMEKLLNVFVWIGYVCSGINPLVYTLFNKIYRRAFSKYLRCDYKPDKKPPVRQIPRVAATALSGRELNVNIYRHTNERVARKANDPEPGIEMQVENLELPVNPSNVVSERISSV
# [3] = target: T2, 5-hydroxytryptamine receptor 1A (Rattus norvegicus, UniProt P19327); test: Displacement of [3H]8OH-DPAT from 5HT1A in Sprague-Dawley rat brain cortex by liquid scintillation counting
# T2 sequence (P19327 whole entry): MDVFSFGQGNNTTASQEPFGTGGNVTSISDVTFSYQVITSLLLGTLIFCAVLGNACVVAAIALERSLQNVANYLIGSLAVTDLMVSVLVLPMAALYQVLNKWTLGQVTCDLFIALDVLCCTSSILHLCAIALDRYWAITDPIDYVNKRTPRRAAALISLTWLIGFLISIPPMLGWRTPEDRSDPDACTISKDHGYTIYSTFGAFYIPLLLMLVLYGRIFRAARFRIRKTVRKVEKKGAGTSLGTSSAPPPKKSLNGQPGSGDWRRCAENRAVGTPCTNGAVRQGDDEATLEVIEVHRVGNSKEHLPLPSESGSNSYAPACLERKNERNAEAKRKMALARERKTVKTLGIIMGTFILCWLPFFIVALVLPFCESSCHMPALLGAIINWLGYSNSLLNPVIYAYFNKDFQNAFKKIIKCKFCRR
# Summary of the method: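 Male Sprague–Dawley rat (180–220 g) cerebral cortex membranes, washed and preincubated 10 min at 37 °C, in Tris–HCl pH 7.7 with pargyline, 4 mM CaCl2, 0.1% ascorbate. [3H]-8-OH-DPAT at 0.1 nM final, 30 min at 37 °C, GF/B filtration. Nonspecific binding defined with 5-HT. Six concentrations in triplicate; IC50 converted to Ki by Cheng–Prusoff using Scatchard KD.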
# D(1A) dopamine receptor = D(1A) dopamine receptor (Rattus norvegicus, UniProt P18901); test: Displacement of [3H]SCH23390 from dopamine D1 in rat striatum by liquid scintillation counting
# Summary of the method: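 Rat corpora striata membranes in 50 mM Tris–HCl with 120 mM NaCl, 5 mM KCl, 2 mM CaCl2, 1 mM MgCl2, 0.1% ascorbic acid, pargyline, pH 7.1 at 37 °C; 3 mg fresh tissue per tube. [3H]SCH-23390 at 0.4 nM final, 15 min at 37 °C, GF/B filtration. Nonspecific binding defined with piflutixol. Ki from IC50 via Cheng–Prusoff.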
# D(2) dopamine receptor = D(2) dopamine receptor (Rattus norvegicus, UniProt P61169); test: Displacement of [3H]spiperone from dopamine D2 in rat striatum by liquid scintillation counting
# Summary of the method: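 Striatal membranes (3 mg fresh tissue) in Tris–HCl with NaCl, KCl, CaCl2, MgCl2, ascorbic acid and pargyline, pH 7.1 at 37 °C. Incubated with [3H]spiperone at 0.4 nM final for 15 min at 37 °C, then filtered on GF/B. Nonspecific binding defined with (+)-butaclamol. IC50 converted to Ki by Cheng–Prusoff.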
# [4] = target: T3, Adrenergic receptor alpha-1 (Rattus norvegicus, UniProt P15823+P23944+P43140); test: Displacement of [3H]prozosine from alpha1 adrenergic receptor in rat brain cortex by liquid scintillation counting; type: tissue-based
# T3 sequence (P15823 whole entry): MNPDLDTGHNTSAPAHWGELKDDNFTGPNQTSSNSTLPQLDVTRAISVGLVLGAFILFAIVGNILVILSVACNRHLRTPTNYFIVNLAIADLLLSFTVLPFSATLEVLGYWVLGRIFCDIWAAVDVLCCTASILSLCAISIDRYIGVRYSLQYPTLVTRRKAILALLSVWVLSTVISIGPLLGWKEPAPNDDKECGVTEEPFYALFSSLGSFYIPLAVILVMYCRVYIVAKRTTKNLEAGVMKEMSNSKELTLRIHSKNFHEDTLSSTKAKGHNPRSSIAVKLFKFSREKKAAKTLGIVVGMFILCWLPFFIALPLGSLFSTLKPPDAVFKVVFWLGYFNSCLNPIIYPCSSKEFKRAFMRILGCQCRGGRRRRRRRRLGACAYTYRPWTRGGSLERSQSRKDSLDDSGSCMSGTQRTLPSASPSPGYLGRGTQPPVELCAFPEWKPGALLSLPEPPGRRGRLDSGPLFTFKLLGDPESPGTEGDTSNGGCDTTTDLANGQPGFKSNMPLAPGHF
# T3 sequence (P23944 whole entry): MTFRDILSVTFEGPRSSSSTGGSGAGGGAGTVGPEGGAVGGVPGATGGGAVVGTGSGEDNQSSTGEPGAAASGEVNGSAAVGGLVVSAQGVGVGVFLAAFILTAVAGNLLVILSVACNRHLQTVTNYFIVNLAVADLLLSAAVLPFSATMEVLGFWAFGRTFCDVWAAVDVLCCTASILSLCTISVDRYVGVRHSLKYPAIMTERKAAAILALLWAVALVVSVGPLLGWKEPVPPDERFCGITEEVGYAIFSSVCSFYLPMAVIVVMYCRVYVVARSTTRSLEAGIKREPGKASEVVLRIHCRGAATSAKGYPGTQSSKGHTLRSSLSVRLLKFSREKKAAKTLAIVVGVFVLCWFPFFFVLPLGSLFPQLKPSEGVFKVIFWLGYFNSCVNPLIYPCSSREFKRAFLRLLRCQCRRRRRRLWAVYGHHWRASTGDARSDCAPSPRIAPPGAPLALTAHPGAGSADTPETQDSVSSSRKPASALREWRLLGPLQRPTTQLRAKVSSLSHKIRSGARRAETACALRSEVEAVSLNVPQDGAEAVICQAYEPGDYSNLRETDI
# T3 sequence (P43140 whole entry): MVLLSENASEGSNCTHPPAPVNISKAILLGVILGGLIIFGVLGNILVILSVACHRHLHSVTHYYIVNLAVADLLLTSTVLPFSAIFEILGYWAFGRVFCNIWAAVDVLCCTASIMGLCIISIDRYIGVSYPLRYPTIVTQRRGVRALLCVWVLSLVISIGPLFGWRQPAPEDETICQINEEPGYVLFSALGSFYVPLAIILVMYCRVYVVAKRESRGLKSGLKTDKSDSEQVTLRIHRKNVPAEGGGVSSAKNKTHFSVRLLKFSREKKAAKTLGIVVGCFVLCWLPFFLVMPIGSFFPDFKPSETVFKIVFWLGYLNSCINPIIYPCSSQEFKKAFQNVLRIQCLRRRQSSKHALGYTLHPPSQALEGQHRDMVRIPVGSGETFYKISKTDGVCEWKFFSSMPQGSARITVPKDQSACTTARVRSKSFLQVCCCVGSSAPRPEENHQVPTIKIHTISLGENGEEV
# Summary of the method: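 Brain cortex membranes (10 mg fresh tissue) in 50 mM Tris–HCl pH 7.4 at 25 °C. [3H]prazosin at 0.4 nM final, incubated 30 min at 25 °C, GF/B filtration. Nonspecific binding with […]. Ki from IC50 via Cheng–Prusoff.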
# [5] = target: T4, Adrenergic receptor alpha-2 (Rattus norvegicus, UniProt P22086+P19328+P22909); test: Displacement of [3H]yohimbine from alpha2 adrenergic receptor in rat brain cortex by liquid scintillation counting; type: tissue-based
# T4 sequence (P22086 whole entry): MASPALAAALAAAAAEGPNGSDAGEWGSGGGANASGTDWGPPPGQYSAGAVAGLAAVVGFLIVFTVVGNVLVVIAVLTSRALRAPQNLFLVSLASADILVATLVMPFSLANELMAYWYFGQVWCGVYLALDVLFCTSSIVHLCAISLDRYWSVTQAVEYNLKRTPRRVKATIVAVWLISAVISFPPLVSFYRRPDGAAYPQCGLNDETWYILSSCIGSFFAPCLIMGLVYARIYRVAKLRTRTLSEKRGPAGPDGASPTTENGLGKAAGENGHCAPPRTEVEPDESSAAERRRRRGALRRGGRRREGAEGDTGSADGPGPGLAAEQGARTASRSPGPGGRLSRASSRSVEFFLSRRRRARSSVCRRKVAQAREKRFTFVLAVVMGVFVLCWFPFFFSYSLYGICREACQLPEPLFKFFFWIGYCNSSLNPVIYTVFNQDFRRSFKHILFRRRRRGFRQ
# T4 sequence (P19328 whole entry): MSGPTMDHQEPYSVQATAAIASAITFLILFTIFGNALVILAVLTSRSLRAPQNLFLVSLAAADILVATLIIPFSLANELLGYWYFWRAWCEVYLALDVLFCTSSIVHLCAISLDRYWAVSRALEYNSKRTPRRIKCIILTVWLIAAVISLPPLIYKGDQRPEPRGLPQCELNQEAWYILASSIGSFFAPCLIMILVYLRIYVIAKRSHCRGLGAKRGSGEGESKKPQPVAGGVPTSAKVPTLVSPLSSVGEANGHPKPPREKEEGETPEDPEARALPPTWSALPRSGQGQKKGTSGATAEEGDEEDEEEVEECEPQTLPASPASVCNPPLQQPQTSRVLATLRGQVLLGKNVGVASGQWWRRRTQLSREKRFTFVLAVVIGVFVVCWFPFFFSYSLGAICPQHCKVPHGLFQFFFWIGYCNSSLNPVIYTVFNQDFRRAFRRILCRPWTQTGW
# T4 sequence (P22909 whole entry): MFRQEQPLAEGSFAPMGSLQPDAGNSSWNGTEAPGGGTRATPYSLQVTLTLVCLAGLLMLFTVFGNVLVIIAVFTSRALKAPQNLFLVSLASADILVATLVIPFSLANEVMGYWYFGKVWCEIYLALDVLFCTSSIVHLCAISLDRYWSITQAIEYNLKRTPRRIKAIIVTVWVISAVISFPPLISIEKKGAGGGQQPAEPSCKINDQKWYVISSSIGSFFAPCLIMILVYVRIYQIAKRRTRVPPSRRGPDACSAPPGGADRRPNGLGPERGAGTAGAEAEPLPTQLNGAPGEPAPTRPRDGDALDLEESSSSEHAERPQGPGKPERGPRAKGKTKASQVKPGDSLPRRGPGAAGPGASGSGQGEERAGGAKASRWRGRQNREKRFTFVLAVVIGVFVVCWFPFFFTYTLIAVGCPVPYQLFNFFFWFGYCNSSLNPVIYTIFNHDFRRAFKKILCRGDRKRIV
# Summary of the method: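 Cortical membranes prepared in 5 mM Tris–HCl/5 mM EDTA pH 7.3, washed three times; 10 mg fresh tissue per tube. [3H]yohimbine at 1 nM final, 30 min at 25 °C, GF/B filtration, washed with Tris–HCl/EDTA pH 7.5. Nonspecific binding defined with […]. IC50 converted to Ki by Cheng–Prusoff.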
# Chain of D(2) dopamine receptor (P61169 whole entry): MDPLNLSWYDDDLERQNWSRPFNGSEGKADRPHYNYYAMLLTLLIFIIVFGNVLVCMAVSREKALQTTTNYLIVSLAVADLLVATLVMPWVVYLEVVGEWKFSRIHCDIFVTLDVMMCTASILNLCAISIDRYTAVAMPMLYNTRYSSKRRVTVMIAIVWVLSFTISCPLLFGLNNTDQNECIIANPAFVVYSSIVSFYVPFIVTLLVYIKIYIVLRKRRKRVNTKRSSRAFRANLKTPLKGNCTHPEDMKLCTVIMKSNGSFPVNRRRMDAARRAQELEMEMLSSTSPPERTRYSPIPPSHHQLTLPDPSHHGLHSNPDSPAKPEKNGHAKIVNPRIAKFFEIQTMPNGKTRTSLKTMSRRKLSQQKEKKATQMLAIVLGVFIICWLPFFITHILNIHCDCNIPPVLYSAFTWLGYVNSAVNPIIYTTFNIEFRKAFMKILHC
# Chain of D(1A) dopamine receptor (P18901 whole entry): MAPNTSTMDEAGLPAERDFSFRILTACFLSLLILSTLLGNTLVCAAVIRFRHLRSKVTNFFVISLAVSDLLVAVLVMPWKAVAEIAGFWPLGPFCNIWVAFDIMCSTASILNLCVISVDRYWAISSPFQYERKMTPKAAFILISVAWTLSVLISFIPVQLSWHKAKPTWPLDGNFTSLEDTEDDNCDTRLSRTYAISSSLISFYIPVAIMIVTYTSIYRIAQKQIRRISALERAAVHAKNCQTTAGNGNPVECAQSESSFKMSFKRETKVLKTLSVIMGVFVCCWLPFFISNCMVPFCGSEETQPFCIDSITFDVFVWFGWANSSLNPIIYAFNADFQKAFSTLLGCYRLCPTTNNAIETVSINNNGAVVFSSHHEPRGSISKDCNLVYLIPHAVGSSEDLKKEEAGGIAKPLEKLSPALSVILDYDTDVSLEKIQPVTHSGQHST
# Chain of 5-hydroxytryptamine receptor 2A (P14842 whole entry): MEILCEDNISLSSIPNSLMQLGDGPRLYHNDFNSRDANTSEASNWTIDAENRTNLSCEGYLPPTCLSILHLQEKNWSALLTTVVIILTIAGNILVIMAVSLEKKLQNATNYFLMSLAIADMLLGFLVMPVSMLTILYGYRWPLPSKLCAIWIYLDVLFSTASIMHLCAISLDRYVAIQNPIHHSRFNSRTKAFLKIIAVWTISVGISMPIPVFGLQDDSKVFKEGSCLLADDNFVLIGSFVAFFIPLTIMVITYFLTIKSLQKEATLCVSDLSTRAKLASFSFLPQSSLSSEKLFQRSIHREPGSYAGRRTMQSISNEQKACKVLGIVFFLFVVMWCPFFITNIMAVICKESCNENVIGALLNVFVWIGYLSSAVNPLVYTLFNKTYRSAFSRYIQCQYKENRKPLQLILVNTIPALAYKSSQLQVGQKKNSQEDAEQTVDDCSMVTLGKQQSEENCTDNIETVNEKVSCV
SMILES,Ki ([1]; read-out: Ki),Ki ([2]; read-out: Ki),Ki ([3]; read-out: Ki),further results
CCOC(=O)c1cc2cc(OCCCN3CCN(c4ccccc4C#N)CC3)ccc2[nH]1,,,,Ki [1]: Not Active; Ki [2]: Not Active
CCOC(=O)c1cc2cc(OCCCN3CCN(C(=O)c4ccco4)CC3)ccc2[nH]1,452 nM,309 nM,,Ki [3]: Not Active
CCOC(=O)c1cc2cc(OCCCN3CCN(c4ccc(Cl)c(Cl)c4)CC3)ccc2[nH]1,,10000 nM,10000 nM,Ki [1]: Not Active
CCOC(=O)c1cc2cc(OCCCN3CCN(c4ccccc4C)CC3)ccc2[nH]1,,,,Ki [1]: Not Active; Ki [2]: Not Active
CCOC(=O)c1cc2cc(OCCCN3CCN(c4cccc(C(F)(F)F)c4)CC3)ccc2[nH]1,3610 nM,,35.8 nM,Ki [2]: Not Active

# Further lines, with some results ahead:
Ki ([1]; read-out: Ki),Ki ([2]; read-out: Ki),Ki ([3]; read-out: Ki),SMILES,further results
26.1 nM,43.6 nM,10000 nM,CCOC(=O)c1cc2cc(OCCCN3CCN(Cc4ccc5c(c4)OCO5)CC3)ccc2[nH]1,Ki (D(1A) dopamine receptor; read-out: Ki): 10000 nM; Ki (D(2) dopamine receptor): Not Active; Ki [4]: 338 nM; Ki [5]: 231 nM
10000 nM,247 nM,,CCOC(=O)c1cc2cc(OCCCN3CCN(c4ccc([N+](=O)[O-])cc4)CC3)ccc2[nH]1,Ki [3]: Not Active
10000 nM,50.4 nM,10000 nM,CCOC(=O)c1cc2cc(OCCCN3CCN(c4ccc(OC)cc4)CC3)ccc2[nH]1,Ki (D(1A) dopamine receptor): Not Active; Ki (D(2) dopamine receptor): Not Active; Ki [4]: 514 nM; Ki [5]: 6480 nM
537 nM,39.7 nM,10000 nM,CCOC(=O)c1cc2cc(OCCCN3CCN(c4ccccc4Cl)CC3)ccc2[nH]1,
,1.28 nM,39 nM,CCOC(=O)c1cc2cc(OCCCN3CCN(c4cccc(Cl)c4)CC3)ccc2[nH]1,Ki (D(1A) dopamine receptor; read-out: Ki): 1070 nM; Ki (D(2) dopamine receptor): Not Active; Ki [4]: 32.9 nM; Ki [5]: 1350 nM
,45.1 nM,14 nM,CCOC(=O)c1cc2cc(OCCCN3CCN(c4ccc(Cl)cc4)CC3)ccc2[nH]1,
344 nM,104 nM,,CCOC(=O)c1cc2cc(OCCCN3CCN(c4ccccn4)CC3)ccc2[nH]1,Ki [3]: Not Active
